Screens as filed in PubChem BioAssay.
Rows were chosen to be rich in hits. Some 0.27% of all compounds tested hit in one or more screens of this group.
CaV13 FRET inh – Primary screen for inhibitors of IQ motif and Ca2+-dependent inactivation inhibitor domain binding in CACNA1D, Förster resonance energy transfer in living cells, …; 340,000 tested, 0.098% active; HEK cells, CFP/YFP FRET ICDI-IQ, plate reader, 10 min; percent FRET-ratio fall versus neutral wells; inhibition, % at 12.3 µM;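 active means mean replicate inhibition of at least 30% and at least 1% of replicates passing that level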;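 further: 0% = median of the neutral control wells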
ERAP1 inh – human ERAP1 aminopeptidase inhibitors, primary screen, biochemical, single point, plate reader | Endoplasmic reticulum aminopeptidase 1 (Homo sapiens), Q9NZ08 | 340,000 tested, 0.15% active | recombinant ERAP1, Leu-AMC fluorescence, 60 min | inhibition, % at 10.7 µM;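 active means mean replicate inhibition of at least 30%, or all replicates individually reaching that 30% level; inactive means mean below 30% and not every replicate reaching it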;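 further: 0% = neutral control wells and 100% = L-leucinethiol positive control wells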
Target sequence (Q9NZ08 whole entry, looked up): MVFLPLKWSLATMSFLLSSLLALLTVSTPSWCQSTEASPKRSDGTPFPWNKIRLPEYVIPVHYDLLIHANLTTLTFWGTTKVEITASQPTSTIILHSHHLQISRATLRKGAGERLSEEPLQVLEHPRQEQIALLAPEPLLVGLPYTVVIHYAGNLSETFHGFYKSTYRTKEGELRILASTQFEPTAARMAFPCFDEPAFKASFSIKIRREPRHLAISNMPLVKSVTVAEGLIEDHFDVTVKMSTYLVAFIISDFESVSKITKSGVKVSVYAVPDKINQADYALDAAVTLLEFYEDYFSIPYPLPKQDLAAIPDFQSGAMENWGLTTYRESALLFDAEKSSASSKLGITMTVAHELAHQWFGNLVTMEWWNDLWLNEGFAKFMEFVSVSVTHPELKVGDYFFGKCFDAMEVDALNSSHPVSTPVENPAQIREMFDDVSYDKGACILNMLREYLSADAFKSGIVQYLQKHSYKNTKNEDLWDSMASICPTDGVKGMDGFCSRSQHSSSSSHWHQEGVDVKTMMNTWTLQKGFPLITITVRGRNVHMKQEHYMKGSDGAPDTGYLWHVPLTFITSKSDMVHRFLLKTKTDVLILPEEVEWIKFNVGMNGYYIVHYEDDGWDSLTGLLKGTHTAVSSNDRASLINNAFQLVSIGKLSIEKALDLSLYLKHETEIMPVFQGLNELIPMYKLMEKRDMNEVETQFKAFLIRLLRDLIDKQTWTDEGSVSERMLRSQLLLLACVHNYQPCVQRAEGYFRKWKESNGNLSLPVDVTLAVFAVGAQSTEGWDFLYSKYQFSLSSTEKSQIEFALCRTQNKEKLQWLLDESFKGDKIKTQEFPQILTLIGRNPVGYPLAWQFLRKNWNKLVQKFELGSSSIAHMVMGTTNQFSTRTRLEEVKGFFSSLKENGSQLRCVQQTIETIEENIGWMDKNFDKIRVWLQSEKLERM
Xi reactivation – activators of inactive X chromosome reactivation, primary screen, imaging, XiGFP fibroblasts, GFP high-content imaging, set 2; XiGFP mouse fibroblasts, % GFP-positive cells imaging, 3 d; cells co-treated with 5-aza-dC sensitizer; scaled so ellipticine positive control = 100%; AID 743238, 2013; activation, % at 7.58 µM; 360,000 tested, 0.055% active;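 active means mean normalized replicate activation at least 10% and every replicate at or above 10%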;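 further: 0% = median of on-plate neutral control wells and 100% = ellipticine 6 µM median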
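Material: SV40-immortalized XiGFP fibroblast cells, line 68-5-11 | Buffer or medium: DMEM containing 5-aza-dC | Dosing: One concentration, pinned | Times: 3 d treatment, 15 min room-temperature fixation | Controls: Ellipticine 6 µM positive control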
PvdQ inh – P. aeruginosa PvdQ acylase inhibitors, primary screen, biochemical, fluorescence, plate reader and imaging, single point; purified PvdQ acylase; inhibition, % at 10 µM; 340,000 tested, 0.063% active; in the data active means inhibition above about 30%, passing the limit was not always enough;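 further: 0% = vehicle neutral wells and 100% = reference inhibitor wells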
* hit, by the source's call; · = no result shown.

SMILES	CaV13 FRET inh	ERAP1 inh	Xi reactivation	PvdQ inh
CCOc1ccc(NC(=O)CN(C)C(=O)CCCNC(=O)c2ccc(Cl)cc2)cc1OCC	32.4*	15.2	-0.1	·
NC(=NCCc1c[nH]c2ccccc12)NS(=O)(=O)c1cc(F)ccc1F	-17.4	42.6*	0.3	-0.4
O=C(O)[C@@H]1[C@@H](CO)[C@@H]2Cn3c(ccc(-c4ccc(F)cc4)c3=O)[C@@H]2N1C(=O)Nc1ccccc1	·	·	0.3	·
CC(=O)N(C)C[C@@H]1Oc2ccc(N(C)C)cc2C(=O)N(C)C[C@@H]1C	·	·	0.2	·
C[N+]1(CC(=O)OCCCC2CCCCC2)CCCC1	-6.8	107.9*	0.0	4.4
COc1ccc2c3c([nH]c2c1)[C@@H](CO)N(Cc1ccccn1)CC31CN(C(C)=O)C1	·	·	0.2	·
O=C(/C=C/c1cccc(Cl)c1)c1ccc([N+](=O)[O-])o1	-5.0	-1.8	3.7	-4.8
Cc1ccc(-n2nnnc2CNC(=O)C(=O)c2c[nH]c3ccccc23)cc1C	49.0*	3.8	0.2	·
O=C(NC1CCCC1)c1cc(Cl)ccc1[N+](=O)[O-]	-14.4	0.5	-0.1	94.1*
CCCOc1ccc(C(=O)NNC(=S)NC(=O)c2ccco2)cc1	34.6*	1.5	0.5	-9.6
CCCC(=O)N1CCC2(CC1)CN(C(=O)Nc1c(C)noc1C)[C@@H](CO)c1c2c2ccc(OC)cc2n1C	·	2.2	0.4	·
COC(=O)C1CCN(C2CC(=O)N(c3cc(C)cc(C)c3)C2=O)CC1 (stereo not given)	-3.3	-2.8	0.0	36.3*
CCOC(=O)C1=C(N)n2c(s/c(=C\c3ccncc3)c2=O)=C(C(=O)OCC)C1c1ccncc1 (stereo not given)	-4.2	-9.5	0.0	-7.9
CSc1cccc(NC(=O)CCCNC(=O)c2ccc(Cl)cc2)c1	-2.3	51.1*	0.1	-14.1
Cc1ccc(NC(=O)c2ccc([N+](=O)[O-])cc2Cl)nc1	-3.8	-0.7	0.0	9.9
Cn1cccc1/C=N/NC(=O)c1sc2cc(Cl)ccc2c1Cl	42.1*	-3.4	0.0	·
COC(=O)c1cccc(Cn2nnc3ccccc3c2=O)c1	-2.2	·	·	0.2
O=c1oc(-c2ccc(F)cc2)nc2ccsc12	-2.7	·	·	70.2*
Cc1cccn2c(=O)c3cc(C(=O)NC(C)c4ccccc4)c(=N)n(CCCn4ccnc4)c3nc12 (stereo not given)	75.3*	·	·	-21.3
CC(=NNc1nc2ccccc2o1)c1cc2ccccc2cn1	-10.5	4.0	72.9*	0.8
CO[C@@H]1CN(C)C(=O)c2cc(NC(C)=O)ccc2OC[C@H](C)N(Cc2nccs2)C[C@@H]1C	·	4.2	0.5	·
Cc1nc2ccc(NC(=O)c3ccc(=O)[nH]c3)cc2s1	-4.1	37.0*	0.3	-10.6
O=C(C[C@@H]1CC[C@H](NC(=O)c2ccncc2)[C@H](CO)O1)Nc1ccc(-c2ccccc2)cc1	·	·	-0.6	·
O=C1C=CC(=O)N1c1ccccc1N1C(=O)C=CC1=O	-4.9	58.1*	-0.1	-23.2
COCCn1c(N)c(N(Cc2ccccc2)C(=O)C2=COCCO2)c(=O)[nH]c1=O	·	57.7*	0.0	9.0
SMILES	CaV13 FRET inh	ERAP1 inh	Xi reactivation	PvdQ inh
CC(C)(C)C1CCC(OC(=O)C[N+]2(C)CCCCC2)CC1 (stereo not given)	-4.2	2.8	0.0	-5.8
Cc1cc(NC(=O)c2cc(Cl)ccc2Cl)no1	-8.3	·	·	74.6*
NC(=NC(=O)c1cccc(C(F)(F)F)c1)c1ccc(C(F)(F)F)cn1	-4.4	·	21.8*	-8.7
CCC(=O)N1CC2(C1)CN(C(=O)CN1CCOCC1)[C@@H](CO)c1[nH]c3cc(OC)ccc3c12	·	·	0.4	·
CCOC(=O)N1CCN(c2ccc(O)cc2)CC1	0.5	·	·	-3.3
Cc1ccc(-c2nc3ccsc3c(=O)[nH]2)cc1	60.3*	-1.3	0.1	0.1
Cc1nc2cc(NC(=O)C3COc4ccccc4O3)ccc2s1 (stereo not given)	-4.5	90.4*	0.0	-0.5
COCCN(CC(=O)Nc1cccc(C)c1C)C(=O)CN1C(=O)NC2(CCCCC2)C1=O	-4.7	45.0*	0.0	-16.4
CCOc1ccc2nc(NCCCNS(=O)(=O)c3ccc(F)cc3)c(C#N)cc2c1	33.0*	-38.1	·	0.7
CO[C@@H]1CN(C)C(=O)c2ccc(NC(=O)C3CC3)cc2OC[C@@H](C)N(C)C[C@H]1C	·	-2.5	0.2	·
Cc1cc(NC(=O)c2c(F)c(F)c(F)c(F)c2F)no1	-4.0	·	·	62.9*
Cc1cc(NC(=O)c2ccc([N+](=O)[O-])cc2)no1	-5.2	0.2	0.0	-13.9
C[C@@H](NC(=O)C[C@@H]1CC[C@H](NC(=O)C2CCOCC2)[C@@H](CO)O1)c1ccccc1	·	1.2	0.3	·
Cc1nc2cc(C(=O)O)ccc2n1-c1ccccc1	-5.4	4.6	0.0	-4.4
O=C(N/N=C/c1ccc(Br)s1)c1ccc([N+](=O)[O-])cc1	-5.5	1.7	96.8*	-5.9
CCCN1C[C@H](C)[C@H](OC)CN(C)C(=O)c2ccc(NC(=O)C3CCOCC3)cc2OC[C@H]1C	·	0.0	-0.3	·
Cn1c(=N)c(S(=O)(=O)c2ccccc2)cc2c(=O)n3ccccc3nc21	34.5*	·	·	-15.3
C[C@H](CO)N1C[C@H](C)[C@@H](CN(C)S(C)(=O)=O)Oc2c(NC(=O)CCCN(C)C)cccc2C1=O	·	·	-1.1	·
Cc1nc(NC(=O)C(Cl)Cl)sc1C(=O)N(C)C	-4.0	·	11.7*	-19.2
CCN(CC)C(=O)c1ccc(/C=C/c2c[nH]c3ccccc23)[n+](C)c1	-9.8	·	0.2	-17.0
COc1ccc(NC(=O)Nc2ccc3c(c2)C(=O)N([C@H](C)CO)C[C@H](C)[C@@H](CN(C)S(=O)(=O)c2c(C)noc2C)O3)cc1	·	·	0.3	·
CCN(C)c1cc2c(c3c1ccn3C)C1CCC2C1 (stereo not given)	-3.2	0.8	0.0	·
O=c1c2ccccc2nnn1Cc1ccc2ccccc2c1	-30.7	-1.2	72.7*	-1.4
COCCNC(=O)c1cc2nc(-c3ccccc3)cc(C)n2n1	10.4	3.0	0.3	33.7*
CC(C)NC(=O)N(C)C[C@H]1OCCCC[C@H](C)Oc2ccc(N(C)C)cc2C(=O)N([C@@H](C)CO)C[C@@H]1C	·	0.4	·	·
CC(=O)Nc1nc(=O)c2ccccc2s1	-9.9	33.5*	·	-6.7
O=C(COC(=O)/C=C/c1cccc(Br)c1)NC1CCCCC1	-5.0	0.4	2.0	2.6
CCCNC(=O)N1C[C@H](C)[C@@H](OC)CN(C)C(=O)c2ccc(NC(=O)CCC)cc2OC[C@@H]1C	·	3.1	0.0	·
COCCn1c(N)c(N(Cc2ccccc2)C(=O)c2ccc3ccccc3c2)c(=O)[nH]c1=O	2.6	10.9	0.0	-2.7
